Screens (PubChem)
SMARCA2 act: activators of SMARCA2 function | 370,000 tested, 1% active | MG213 cells, MMTV-luciferase reporter, dexamethasone, overnight | activation, % at 9.1 µM | AID 652017; in the data active = activation above about 7.8%;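 note: 0% = vehicle wells and 100% = reference activator wells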
GASC-1 inh: inhibitors of human GASC-1 (JMJD2C) demethylase; Q9H3R0; GST-JMJD2C(1-420) H3K9me3 demethylation, DELFIA europium; AID 2099; inhibition, % at 2.35 µM; 330,000 tested, 0.069% active;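 active = more than half of a compound's replicate wells show inhibition beyond 50%, single wells judged on their own value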;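 note: signal counts dimethyl H3K9 product captured on neutravidin plate; 0% = median of DMSO wells and 100% = 0.3 times that DMSO median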
Target sequence (Q9H3R0 1-420 limits assumed): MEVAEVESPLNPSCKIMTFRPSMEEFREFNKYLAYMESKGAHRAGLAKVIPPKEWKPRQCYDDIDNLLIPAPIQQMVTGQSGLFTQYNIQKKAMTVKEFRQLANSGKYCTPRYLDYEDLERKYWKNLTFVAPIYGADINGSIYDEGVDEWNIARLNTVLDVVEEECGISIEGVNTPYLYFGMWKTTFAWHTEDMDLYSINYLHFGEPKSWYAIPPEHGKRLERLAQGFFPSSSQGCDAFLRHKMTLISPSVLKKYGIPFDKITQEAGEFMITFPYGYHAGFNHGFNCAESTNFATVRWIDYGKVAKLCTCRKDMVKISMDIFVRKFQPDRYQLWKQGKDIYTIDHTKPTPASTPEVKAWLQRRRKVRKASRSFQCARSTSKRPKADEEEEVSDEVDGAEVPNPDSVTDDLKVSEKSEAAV
DAX1 inh-1: blocks DAX1 repression of SF-1 activated StAR promoter. HEK293T StAR-luciferase reporter, SF-1/DAX-1 repression relief. inhibition, % at 6.8 µM. 370,000 tested, 1.1% active;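 active = inhibition above the mean over all tested compounds plus 3 SD, cut at about 3.6% in these data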;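 note: 0% = DAX-1 cells with DMSO and 100% = cells lacking DAX-1 with DMSO; higher inhibition means more luminescence from relief of DAX-1 repression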
DAX1 inh-2: inhibits human nuclear receptor DAX1 | P51843 | HEK293 Gal4-DAX1 luciferase reporter, luminescence | inhibition, % at 6.75 µM | AID 504766 | 340,000 tested, 0.99% active;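 active = inhibition above the mean over all tested compounds plus 3 SD, cut at about 4.2% in these data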;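 note: 0% = DAX1-transfected cells with DMSO and 100% = empty-vector control cells with DMSO; inhibition shows as a rise in luminescence from relieved DAX1 repression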
NR2E3 ag-1: human photoreceptor-specific nuclear receptor agonism; Q9Y5X4; CHO-S Gal4-NCOR/VP16-NR2E3 two-hybrid, luciferase; inhibition of corepressor binding, % at 3.98 µM; 360,000 tested, 0.35% active;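 active = inhibition above the mean of all tested compounds plus 3 SD, cut at about 70% in these data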;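 note: 0% = DMSO with NR2E3 transfected cells and 100% = cells lacking NR2E3 construct; higher means lower luciferase signal from less NR2E3 corepressor binding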
NR2E3 ag-2: activates human photoreceptor nuclear receptor NR2E3; Q9Y5X4; GST-NR2E3/biotin-RetCOR TR-FRET, 1536-well; inhibition of corepressor binding, % at 4.78 µM; 320,000 tested, 0.12% active; AID 2300;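 active = percent inhibition above the cutoff of mean plus 3 SD of all tested compounds, set per screening campaign, cut at about 20% in these data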;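 note: 0% = DMSO wells and 100% = biotin wells as full block of FRET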
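Material: NR2E3–RetCOR corepressor complex | Quantity: 1.35 nM GST-tagged NR2E3 final | Schedule: 5 h at 4 °C | Replication: Singlicate compound wells | Reagent: RetCOR corepressor, biotinylated, 7 nM | Controls: Biotin wells as high control, 0.6% DMSO wells as low control | Signal: TR-FRET, Eu(K)-anti-GST donor, streptavidin-D2 acceptor, ex 340, em 617/671 nm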
An asterisk follows results filed as active; . = no result given. Most compounds without a hit are left out; they make up all but 3.2% or so of the library.

SMILES | SMARCA2 act | GASC-1 inh | DAX1 inh-1 | DAX1 inh-2 | NR2E3 ag-1 | NR2E3 ag-2
C/C(=N\NC(=S)NCC(C)(C)C)c1cc(F)cc(F)c1O | -2 | 7 | 0 | 4.7* | 28 | 0
C=CCc1c(C)nc(N2CCSCC2)[nH]c1=O | -3 | 2 | 0 | 4.3* | -5 | 1
NC(=O)C1(Nc2ccc(C(=O)O)cc2)CCCC1 | -5 | . | -1 | 3 | -13 | .
COc1ccc(NC(=O)CN2C(=O)C(c3ccccc3)=NC23CCCCCC3)cc1 | -5 | -2 | 0 | 0 | -32 | 1
Nc1ccccc1C(=O)N/N=C1\C2CN3CCN(C2)CC1(c1ccccc1)C3 | 3 | 15 | 3 | 5.0* | -104 | 1
CCSc1nnc(NC(=O)C2CCCN(S(=O)(=O)c3cnc[nH]3)C2)s1 (stereo not drawn) | -2 | 12 | 1 | 13* | 4 | 3
O=C(CNC(=O)c1ccco1)Nc1ccc(N2CCCCCC2)cc1 | -1 | 0 | 1 | 4.7* | -45 | -5
COC(=O)[C@]12C[C@H](CC(=O)N3CCC(c4ccccc4)CC3)C(=O)N(Cc3cccc4ccccc34)C1=C[C@H](C1CCCC1)O[C@@H]2C | -4 | . | -1 | . | . | .
COc1cccc(C(=O)OCC(=O)Nc2nnc(-c3ccccc3)o2)c1 | 0 | 5 | 1 | 5.3* | 23 | -2
Cc1ccc(Cl)cc1NC(=O)CC1NC2CCCCC2NC1=O (stereo not drawn) | 0 | -7 | 0 | 3 | 0 | -1
CC(C)CNC(=S)NNC(=O)CC(C)O (stereo not drawn) | -1 | 18 | 0 | 1 | 8 | -4
O=C1C=C(N2CCOCC2)C2(CCCCC2)O1 | -4 | -5 | -1 | 5.2* | 0 | -1
CCCn1c(N)c(N(CCOC)C(=O)CSc2cc(C)c3cccc(C)c3n2)c(=O)[nH]c1=O | -4 | 7 | 2 | 0 | -8 | 2
O=C(NCCc1ccccc1)c1ccc(-c2cccnc2)c2ccoc12 | 1 | . | 4.3* | . | -98 | .
CC(=O)CC[C@H]1CC[C@]2(CCCN(C(=O)C(C)(C)C)C2)O1 | -3 | . | 0 | . | . | .
CCC(=O)Nc1ccc(S(=O)(=O)Nc2nccs2)cc1 | -1 | -16 | 1 | 4.3* | 12 | -6
O=C(CSc1nc2ccccc2o1)NN=C/C=C\c1ccccc1[N+](=O)[O-] | 6 | . | 1 | . | . | .
O=S(=O)(Nc1cccc(-c2ccc(N3CCCCCC3)nn2)c1)c1ccc(C(F)(F)F)cc1 | 4 | -46 | 0 | 0 | -33 | -5
COCC(=O)OC/C(O)=C(\C#N)c1nc2ccccc2[nH]1 | 4 | -4 | -2 | 4.7* | -10 | 1
Cc1cccc(NC(=S)NCc2ccccn2)c1 | 0 | -19 | 2 | 0 | -45 | 2
CCN(CC)C(=O)CC[C@H]1CC[C@]2(CCCN(Cc3ccc(N(C)C)cc3)C2)O1 | -3 | . | 0 | . | . | .
Cc1nn(-c2nc3ccccc3s2)c(N)c1-c1ccccc1 | 0 | -3 | 4.5* | 4 | -179 | 3
CCc1nnc(NS(=O)(=O)c2ccc(N/C=C\C(=O)c3cccc(OC)c3)cc2)s1 | 7.9* | 7 | 2 | 1 | -72 | -1
c1ccc(-c2nnc3sc(C4CCCCC4)nn23)cc1 | 0 | . | 0 | . | . | .
CCCCc1ccc(NC(=O)N[C@@H](CC(C)C)C(=O)O)cc1 | 3 | 1 | 0 | 0 | 2 | 0
SMILES | SMARCA2 act | GASC-1 inh | DAX1 inh-1 | DAX1 inh-2 | NR2E3 ag-1 | NR2E3 ag-2
CCOC(=O)c1sc(NC(=O)Nc2ccccc2)cc1C | -3 | 2 | 3 | 0 | -142 | 3
Cn1cccc1/C=C1\Cc2ccccc2C1=O | 6 | -7 | 3.9* | 4.3* | -31 | -10
C/C(=N\NC(=S)NC(C)C)c1cccc([N+](=O)[O-])c1 | 0 | 5 | -1 | 1 | 10 | -2
Cc1cccc(C)c1NC(=O)CN(C)C(=O)c1cccc(S(=O)(=O)N2CCN(c3ccc(F)cc3)CC2)c1 | -5 | 3 | -8 | -1 | 11 | -1
Fc1ccccc1NC(=S)N/N=C/c1ccccc1Br | 5 | 2 | 4.3* | 1 | -33 | 1
N#C/C(=C\c1ccccc1[N+](=O)[O-])C(=O)NCc1ccccc1 | 1 | -1 | 0 | 4.5* | -28 | 3
